{"source": "ChEMBL document CHEMBL4715798", "about": "“Structure-Based Optimization of Multifunctional Agonists for Opioid and Neuropeptide FF Receptors with Potent Nontolerance Forming Analgesic Activities” (J Med Chem, 2016)", "key": {"[1]": {"target": "T1, Mu-type opioid receptor (Homo sapiens, UniProt P35372)", "assay": "Agonist activity at mu opioid receptor (unknown origin) expressed in HEK293-A cells assessed as reduction in forskolin-induced cAMP accumulation incubated for 30 mins by competition PKA binding assay", "format": "functional, cell-based", "conditions": "read-out: EC50", "in_short": "(§1)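 cAMP functional read-out in transfected cells. Log EC50 ± standard error was obtained by nonlinear regression of data from at least three independent experiments run in duplicate.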"}, "[2]": {"target": "T1, Mu-type opioid receptor", "assay": "Agonist activity at mu opioid receptor (unknown origin) expressed in HEK293-A cells assessed as reduction in forskolin-induced cAMP accumulation incubated for 30 mins by competition PKA binding assay relative to Tyr-D-Ala-Gly-Phe-Gln-Pro-Gln-Arg-Phe-NH2", "format": "functional, cell-based", "conditions": "filed as agonist", "in_short": "as §1"}, "[3]": {"target": "Kappa-type opioid receptor (Homo sapiens, UniProt P41145)", "assay": "Agonist activity at kappa opioid receptor (unknown origin) expressed in HEK293-A cells assessed as reduction in forskolin-induced cAMP accumulation incubated for 30 mins by competition PKA binding assay", "format": "functional, cell-based", "in_short": "as §1"}, "[4]": {"target": "T2, Delta-type opioid receptor (Homo sapiens, UniProt P41143)", "assay": "Agonist activity at delta opioid receptor (unknown origin) expressed in HEK293-A cells assessed as reduction in forskolin-induced cAMP accumulation incubated for 30 mins by competition PKA binding assay", "format": "functional, cell-based", "in_short": "as §1"}, "[5]": {"target": "T2, Delta-type opioid receptor", "assay": "Agonist activity at delta opioid receptor (unknown origin) expressed in HEK293-A cells assessed as reduction in forskolin-induced cAMP accumulation incubated for 30 mins by competition PKA binding assay relative to Tyr-D-Ala-Gly-Phe-Gln-Pro-Gln-Arg-Phe-NH2", "format": "functional, cell-based", "conditions": "filed as agonist", "in_short": "as §1"}, "[6]": {"target": "T3, Neuropeptide FF receptor 1 (Homo sapiens, UniProt Q9GZQ6)", "assay": "Agonist activity at NPFFR1 (unknown origin) expressed in HEK293-A cells assessed as reduction in forskolin-induced cAMP accumulation incubated for 30 mins by competition PKA binding assay", "format": "functional, cell-based", "conditions": "read-out: EC50", "in_short": "as §1"}, "[7]": {"target": "T3, Neuropeptide FF receptor 1", "assay": "Agonist activity at NPFFR1 (unknown origin) expressed in HEK293-A cells assessed as reduction in forskolin-induced cAMP accumulation incubated for 30 mins by competition PKA binding assay relative to Tyr-D-Ala-Gly-Phe-Gln-Pro-Gln-Arg-Phe-NH2", "format": "functional, cell-based", "conditions": "filed as agonist", "in_short": "as §1"}, "[8]": {"target": "T4, Neuropeptide FF receptor 2 (Homo sapiens, UniProt Q9Y5X5)", "assay": "Agonist activity at NPFFR2 (unknown origin) expressed in HEK293-A cells assessed as reduction in forskolin-induced cAMP accumulation incubated for 30 mins by competition PKA binding assay", "format": "functional, cell-based", "conditions": "read-out: EC50", "in_short": "as §1"}, "[9]": {"target": "T4, Neuropeptide FF receptor 2", "assay": "Agonist activity at NPFFR2 (unknown origin) expressed in HEK293-A cells assessed as reduction in forskolin-induced cAMP accumulation incubated for 30 mins by competition PKA binding assay relative to Tyr-D-Ala-Gly-Phe-Gln-Pro-Gln-Arg-Phe-NH2", "format": "functional, cell-based", "conditions": "filed as agonist", "in_short": "as §1"}, "[10]": {"tested_on": "Mus musculus", "assay": "Antinociceptive activity in mouse dosed repeated icv injections for 6 days by radiant heat tail-flick test", "format": "functional", "conditions": "time 6 day", "in_short": "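Mice received the same icv dose once daily for 6 days in the radiant heat tail-flick test. Tolerance was judged by comparing the antinociceptive response on day 1 with day 6. Values are mean ± SEM.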"}, "[11]": {"tested_on": "Mus musculus", "assay": "Antinociceptive activity in mouse assessed as development of tolerance dosed repeated icv injections for 6 days by radiant heat tail-flick test", "format": "functional, organism-based", "conditions": "time 6.0 day", "in_short": "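Tail-flick test in mice. Peptide was given icv once daily for 6 days at a fixed dose. Antinociceptive responses to the same dose on day 1 and day 6 were compared to judge tolerance. Values are mean ± SEM.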"}, "[12]": {"tested_on": "Mus musculus", "assay": "Antinociceptive activity in mouse assessed as time duration of antinociceptive effect dosed repeated icv injections for 6 days by radiant heat tail-flick test", "format": "functional", "conditions": "time 6 day"}, "[13]": {"tested_on": "Mus musculus", "assay": "Antinociceptive activity in mouse assessed as time for peak antinociceptive effect dosed repeated icv injections for 6 days by radiant heat tail-flick test", "format": "functional", "conditions": "time 6 day"}, "[14]": {"assay": "Half life in mouse brain membrane homogenate at 10 uM by HPLC analysis", "format": "ADME, cell membranes"}, "[15]": {"tested_on": "Mus musculus", "assay": "Antinociceptive activity in mouse at 50 pmol, […] pre-treated with 5 nmol, icv opioid receptor antagonist naloxone 10 mins prior to test compound dosing by radiant heat tail-flick test", "format": "functional, organism-based"}, "[16]": {"tested_on": "Mus musculus", "assay": "Antinociceptive activity in mouse at 50 pmol, […] pre-treated with 10 nmol, icv mu opioid receptor antagonist beta-funaltrexamine 4 hrs prior to test compound dosing by radiant heat tail-flick test", "format": "functional, organism-based"}, "[17]": {"tested_on": "Mus musculus", "assay": "Antinociceptive activity in mouse at 50 pmol, […] pre-treated with 10 nmol, icv kappa opioid receptor antagonist nor-binaltorphimine 30 mins prior to test compound dosing by radiant heat tail-flick test", "format": "functional, organism-based"}, "[18]": {"tested_on": "Mus musculus", "assay": "Antinociceptive activity in mouse at 50 pmol, […] pre-treated with 10 nmol, icv delta opioid receptor antagonist naltrindole 20 mins prior to test compound dosing by radiant heat tail-flick test", "format": "functional, organism-based"}, "[19]": {"tested_on": "Mus musculus", "assay": "Antinociceptive activity in mouse at 50 pmol, […] pre-treated with 10 nmol, icv nonselective NPFF receptor antagonist RF9 by radiant heat tail-flick test", "format": "functional, organism-based"}, "[20]": {"tested_on": "Mus musculus", "assay": "Antinociceptive activity in ip dosed mouse by radiant heat tail-flick test", "format": "functional"}, "[21]": {"tested_on": "Mus musculus", "assay": "Antinociceptive activity in icv dosed mouse assessed as inhibition of phase I flinching behaviors by formalin-induced nociceptive behavioral test", "format": "functional"}, "[22]": {"tested_on": "Mus musculus", "assay": "Antinociceptive activity in icv dosed mouse assessed as inhibition of phase II flinching behaviors by formalin-induced nociceptive behavioral test", "format": "functional"}, "[23]": {"tested_on": "Mus musculus", "assay": "Antinociceptive activity in icv dosed mouse model of CFA-induced chronic inflammatory pain assessed as reduction in tactile hyperalgesia measured after 15 to 90 mins post dose", "format": "functional", "conditions": "time 15-90 min"}, "[24]": {"assay": "Toxicity in mouse assessed as latency to fall off the rod at 200 pmol, icv measured after 10 to 30 mins by rotarod test", "conditions": "in vivo, icv_or_intrathecal, time 10-30 min"}, "[25]": {"tested_on": "Mus musculus", "assay": "Antinociceptive activity in mouse model of CFA-induced chronic inflammatory pain assessed as reduction in tactile hyperalgesia at 30 pmol, icv dosed once daily for 6 days", "format": "functional, organism-based", "conditions": "time 6.0 day"}, "[26]": {"assay": "Toxicity in mouse assessed as latency to fall off the rod at 30 mg/kg, ip measured after 10 to 30 mins by rotarod test", "format": "organism-based", "conditions": "in vivo, time 10-30 min"}}, "note": "Activity calls are given as the source filed them. No cut-off for these calls is given here. Non-standard residues stand in square brackets, D forms with d. Residues, ends and D or L forms follow the SMILES beside them. NMeF = CN[C@@H](Cc1ccccc1)C(=O)O"}
{"smiles": "C[C@@H](NC(=O)[C@@H](N)Cc1ccc(O)cc1)C(=O)NCC(=O)N(C)[C@@H](Cc1ccccc1)C(=O)NCC(=O)N1CCC[C@H]1C(=O)N[C@@H](CCC(N)=O)C(=O)N[C@@H](CCCNC(=N)N)C(=O)N[C@@H](Cc1ccccc1)C(N)=O", "note": "(H-Y[dA]G[NMeF]GPQRF-NH2)", "values": [{"measurement": "EC50", "setting": "[1]", "result": 38.6, "unit": "nM"}, {"measurement": "Emax", "setting": "[2]", "result": 81.6, "unit": "%"}, {"measurement": "EC50", "setting": "[3]", "result": 1490, "unit": "nM"}, {"measurement": "EC50", "setting": "[4]", "result": 575, "unit": "nM"}, {"measurement": "Emax", "setting": "[5]", "result": 85.4, "unit": "%"}, {"measurement": "EC50", "setting": "[6]", "result": 973, "unit": "nM"}, {"measurement": "Emax", "setting": "[7]", "result": 69.8, "unit": "%"}, {"measurement": "EC50", "setting": "[8]", "result": 311, "unit": "nM"}, {"measurement": "Emax", "setting": "[9]", "result": 73.3, "unit": "%"}, {"measurement": "ED50", "setting": "[10]", "result": 0.0163, "unit": "nmol"}, {"measurement": "Activity", "setting": "[11]", "result": "Active"}, {"measurement": "Time", "setting": "[12]", "result": ">60", "unit": "min"}, {"measurement": "Time", "setting": "[13]", "result": 20, "unit": "min"}, {"measurement": "half-life at 10 µM", "setting": "[14]", "result": 1.44, "unit": "h"}, {"measurement": "Activity", "setting": "[15]", "result": "inactive"}, {"measurement": "Activity", "setting": "[16]", "result": "Active"}, {"measurement": "Activity", "setting": "[17]", "result": "Active"}, {"measurement": "Activity", "setting": "[18]", "result": "inactive"}, {"measurement": "Activity", "setting": "[19]", "result": "Active"}, {"measurement": "Activity", "setting": "[20]", "result": "Dose-dependent effect"}, {"measurement": "ED50", "setting": "[20]", "result": 26.6, "unit": "mg/kg"}, {"measurement": "Activity", "setting": "[21]", "result": "Dose-dependent effect"}, {"measurement": "ED50", "setting": "[21]", "result": 18.8, "unit": "pmol"}, {"measurement": "Activity", "setting": "[22]", "result": "Dose-dependent effect"}, {"measurement": "ED50", "setting": "[22]", "result": 103.4, "unit": "pmol"}, {"measurement": "Activity", "setting": "[23]", "result": "Dose-dependent effect"}, {"measurement": "ED50", "setting": "[23]", "result": 3.92, "unit": "pmol"}, {"measurement": "Activity", "setting": "[24]", "result": "Non-Toxic"}, {"measurement": "Activity", "setting": "[25]", "result": "Active"}, {"measurement": "Activity", "setting": "[26]", "result": "Non-Toxic"}]}
